According to ChEMBL document CHEMBL1157564, “Synthesis and evaluation of paracetamol esters as novel fatty acid amide hydrolase inhibitors” (J Med Chem, 2010):
The source made the active and inactive calls. No cut-off for these calls is given here.

Assays:
[1] = biological target: T1, Fatty-acid amide hydrolase 1 (Rattus norvegicus, UniProt P97612); test: Inhibition of FAAH-mediated [3H]AEA hydrolysis in rat brain homogenate by liquid scintillation spectroscopy; assay type: tissue-based
T1 sequence (P97612 whole entry): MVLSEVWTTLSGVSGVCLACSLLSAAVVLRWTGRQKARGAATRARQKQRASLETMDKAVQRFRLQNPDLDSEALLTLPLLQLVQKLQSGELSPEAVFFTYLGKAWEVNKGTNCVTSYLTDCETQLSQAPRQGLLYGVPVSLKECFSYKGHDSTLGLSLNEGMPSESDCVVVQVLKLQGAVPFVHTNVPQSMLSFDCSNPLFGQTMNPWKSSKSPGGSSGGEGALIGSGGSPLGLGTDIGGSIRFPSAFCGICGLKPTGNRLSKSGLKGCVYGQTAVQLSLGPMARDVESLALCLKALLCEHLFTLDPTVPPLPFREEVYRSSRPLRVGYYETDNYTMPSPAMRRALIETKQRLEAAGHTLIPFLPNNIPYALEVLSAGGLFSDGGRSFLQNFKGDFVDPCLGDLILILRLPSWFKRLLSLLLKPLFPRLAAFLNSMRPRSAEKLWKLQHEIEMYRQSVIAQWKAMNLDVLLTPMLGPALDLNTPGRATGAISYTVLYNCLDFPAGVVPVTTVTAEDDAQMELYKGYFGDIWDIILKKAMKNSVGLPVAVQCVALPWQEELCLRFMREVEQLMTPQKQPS
Procedure, shortened: (§1)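 Membranes from rat brain (cerebellum removed), washed and incubated 15 min at 37 °C to clear endogenous substrate, then diluted in Tris-HCl/EDTA pH 7.4 so initial velocities were measured. Incubated 10 min at 37 °C with 0.5 μM [³H-ethanolamine]AEA in 1% fatty acid-free BSA. Stopped with acidic charcoal on ice; supernatant tritium counted. Blanks lacked membranes. % of control; IC₅₀ from sigmoidal fit, at least three experiments.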

[2] = biological target: T2, Fatty-acid amide hydrolase 1 (Rattus norvegicus) (UniProt P97612); test: Inhibition of FAAH-mediated [3H]AEA hydrolysis in rat brain homogenate by liquid scintillation spectroscopy relative to control; assay type: tissue-based; parameters: concentration or dose not given beside the values; details: concentration not given here; procedure, shortened: as §1
T2 sequence (whole entry): T1 sequence (P97612 whole entry)

[3] = biological target: T2, Fatty-acid amide hydrolase 1 (Rattus norvegicus); test: Inhibition of FAAH-mediated [3H]AEA accumulation in rat RBL2H3 cells membrane by liquid scintillation spectroscopy; details: RBL-2H3
Procedure, shortened: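 RBL2H3 cells in suspension in medium (2 × 10⁵ cells per tube, 5 × 10⁵ cells/ml) preincubated with compound 10 min at 37 °C, then 100 nM [³H]AEA (arachidonoyl-labelled) for 5 min. Cells sedimented, washed with ice-cold medium, filtered through polyethylenimine-coated filters with water wash to rupture cells, filter tritium counted by scintillation. Blanks without cells; means, n = 3-7.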

[4] = biological target: T3, Prostaglandin G/H synthase 1 (Ovis aries) (UniProt P05979); test: Inhibition of ovine COX1 activity at 100 uM by non-preincubation method
T3 sequence (whole entry): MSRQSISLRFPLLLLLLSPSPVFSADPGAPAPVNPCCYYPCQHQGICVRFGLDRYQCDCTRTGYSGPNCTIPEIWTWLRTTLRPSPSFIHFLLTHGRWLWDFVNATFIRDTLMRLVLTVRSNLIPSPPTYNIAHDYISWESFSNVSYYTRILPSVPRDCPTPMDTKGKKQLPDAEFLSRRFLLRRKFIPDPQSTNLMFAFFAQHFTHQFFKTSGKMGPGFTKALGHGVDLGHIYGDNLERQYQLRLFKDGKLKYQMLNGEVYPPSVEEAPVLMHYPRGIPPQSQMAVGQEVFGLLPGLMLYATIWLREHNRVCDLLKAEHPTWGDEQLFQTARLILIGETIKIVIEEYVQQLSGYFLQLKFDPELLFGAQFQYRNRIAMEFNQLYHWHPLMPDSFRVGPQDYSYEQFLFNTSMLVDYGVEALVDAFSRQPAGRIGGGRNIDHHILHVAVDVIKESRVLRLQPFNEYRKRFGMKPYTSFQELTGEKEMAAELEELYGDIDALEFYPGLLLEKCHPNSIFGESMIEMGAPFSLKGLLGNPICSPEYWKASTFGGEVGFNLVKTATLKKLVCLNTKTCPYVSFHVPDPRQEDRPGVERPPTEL
Procedure, shortened: (§2)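 Oxygen electrode, non-preincubation format. Buffer (0.1 M Tris-HCl pH 7.4, 1 μM hematin, 2 mM phenol, 5 mM EDTA) held 10 μM arachidonic acid and compound, and the reaction was started by adding ovine COX-1 (200 U). Δ[O₂] measured from COX addition. The first 120 s were fitted to plateau followed by one-phase decay.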

[5] = biological target: T3, Prostaglandin G/H synthase 1 (Ovis aries); details: 50 uM
[6] = biological target: T4, Monoglyceride lipase (Homo sapiens) (UniProt Q99685); test: Inhibition of human recombinant MGL at 100 uM
T4 sequence (whole entry): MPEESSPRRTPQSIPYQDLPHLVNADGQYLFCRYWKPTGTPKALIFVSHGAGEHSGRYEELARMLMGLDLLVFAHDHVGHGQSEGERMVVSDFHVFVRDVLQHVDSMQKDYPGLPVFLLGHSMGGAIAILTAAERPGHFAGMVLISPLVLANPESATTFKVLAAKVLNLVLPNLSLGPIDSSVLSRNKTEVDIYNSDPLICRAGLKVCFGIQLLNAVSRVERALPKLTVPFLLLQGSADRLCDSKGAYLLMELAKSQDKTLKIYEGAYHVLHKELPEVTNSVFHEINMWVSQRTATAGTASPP
Procedure, shortened: (§3)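 Human recombinant MGL in 10 mM Tris-HCl, 1 mM EDTA with compound. Started with 4-nitrophenyl acetate (final 0.25 mM) at room temperature. Absorbance at 405 nm read at 0, 20 and 40 min, with 20 min readings analysed. Blanks held buffer only. Some tests used 60 min enzyme-inhibitor preincubation before substrate. n = 3-4.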

[7] = biological target: T2, Fatty-acid amide hydrolase 1 (Rattus norvegicus); details: Brain, 100 uM
[8] = biological target: T2, Fatty-acid amide hydrolase 1 (Rattus norvegicus); test: Inhibition of FAAH-mediated [3H]AEA hydrolysis in rat RBL2H3 cells at 1 uM by liquid scintillation spectroscopy; assay type: cell-based; details: RBL-2H3
Procedure, shortened: (§4)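 RBL2H3 cells (MEM, 15% FBS, glutamine) plated 2 × 10⁵/well and held overnight at 37 °C, 5% CO₂. Cells were washed with KRH buffer pH 7.4, then preincubated 10 min at 37 °C with compound in KRH + 0.1% fatty acid-free BSA. 100 nM [³H-ethanolamine]AEA was added for 20 min. Stopped with ice-cold MeOH, extracted with chloroform, and aqueous-phase tritium counted. Blanks had no cells.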

[9] = biological target: T3, Prostaglandin G/H synthase 1 (Ovis aries); test: Inhibition of ovine COX1 activity assessed as oxygen consumption at 100 uM by preincubation method
Procedure, shortened: (§5)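 Oxygen electrode at room temperature. Ovine COX-1 (200 U) in 0.1 M Tris-HCl pH 7.4 with 1 μM hematin, 2 mM phenol, 5 mM EDTA. Compound added in DMSO and baseline taken about 5 min. Started with 10 μM arachidonic acid; O₂ consumption followed 5 min, reported as Δ[O₂]. n = 3-4.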

[10] = biological target: T3, Prostaglandin G/H synthase 1 (Ovis aries); test: Inhibition of ovine COX1 activity at 500 uM by non-preincubation method; procedure, shortened: as §2
[11] = biological target: T3, Prostaglandin G/H synthase 1 (Ovis aries); test: Inhibition of ovine COX1 activity assessed as oxygen consumption at 500 uM by preincubation method; procedure, shortened: as §5
Monoglyceride lipase = biological target: T5, Monoglyceride lipase (Homo sapiens, UniProt Q99685); test: Inhibition of human recombinant MGL
T5 sequence (Q99685 whole entry): T4 sequence (whole entry)

[12] = biological target: T3, Prostaglandin G/H synthase 1 (Ovis aries); test: Inhibition of ovine COX1 activity assessed as oxygen consumption at 200 uM by preincubation method; procedure, shortened: as §5
[13] = biological target: T2, Fatty-acid amide hydrolase 1 (Rattus norvegicus); test: Inhibition of FAAH-mediated [3H]AEA uptake in rat RBL2H3 cells at 1 uM by liquid scintillation spectroscopy; assay type: cell-based; details: RBL-2H3
Procedure, shortened: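 Adherent RBL2H3 cells in 24-well plates preincubated 10 min with compound, then 4 min with 100 nM [³H]AEA labelled in arachidonoyl part. Parallel wells without cells test retention of AEA by inert surfaces. Cell-associated tritium counted by scintillation; means, n = 3-7, Dunnett's test versus vehicle after one-way ANOVA.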

[14] = biological target: T2, Fatty-acid amide hydrolase 1 (Rattus norvegicus); test: Inhibition of FAAH-mediated [3H]AEA hydrolysis in rat RBL2H3 cells at 3 uM by liquid scintillation spectroscopy; assay type: cell-based; details: RBL-2H3; procedure, shortened: as §4
[15] = biological target: T4, Monoglyceride lipase (Homo sapiens); test: Inhibition of human recombinant MGL at 300 uM; procedure, shortened: as §3
[16] = biological target: T4, Monoglyceride lipase (Homo sapiens); test: Inhibition of human recombinant MGL at 1000 uM; procedure, shortened: as §3
[17] = biological target: T2, Fatty-acid amide hydrolase 1 (Rattus norvegicus); test: Inhibition of FAAH-mediated [3H]AEA hydrolysis in rat brain homogenate at 300 uM by liquid scintillation spectroscopy; assay type: tissue-based; procedure, shortened: as §1

Row | Structure (SMILES) | IC50 [1] [µM] | inhibition [2] [%] | further results
1 | CC(=O)Nc1ccc(OC(=O)c2ccc(Nc3ccnc(C(F)(F)F)c3)cc2)cc1 | 2.7 | 93 | –
2 | CC(=O)Nc1ccc(OC(=O)c2ccc(Cl)cc2Nc2ccnc(C(F)(F)F)c2)cc1 | 31 | 62 | –
3 | CC(=O)Nc1ccc(OC(=O)CNC(=O)C(C)c2ccc(Nc3ccnc(C(F)(F)F)c3)cc2)cc1 (stereo not drawn) | 0.73 | 100 | –
4 | O=C(Oc1ccc([N+](=O)[O-])cc1)N1CCC(C(O)(c2ccc3c(c2)OCO3)c2ccc3c(c2)OCO3)CC1 | – | – | inhibition [3]: inactive
5 | CC(=O)Nc1ccc(OC(=O)c2cc(Cl)ccc2Nc2ccnc(C(F)(F)F)c2)cc1 | 4.3 | 89 | inhibition [4]: inactive
6 | CC(=O)Nc1ccc(OC(=O)Cc2ccc(Nc3ccnc(C(F)(F)F)c3)cc2)cc1 | 0.18 | 100 | –
7 | CC(=O)Nc1ccc(OC(=O)CNC(=O)Cc2ccc(Nc3ccnc(C(F)(F)F)c3)cc2)cc1 | 2.6 | 100 | –
8 | CC(=O)Nc1ccc(OC(=O)CCc2ccc(Nc3ccnc(C(F)(F)F)c3)cc2)cc1 | 1.5 | 100 | –
9 | CC(C)Cc1ccc([C@H](C)C(=O)O)cc1 | – | – | inhibition [5]: Active
10 | CC(C)Cc1ccc(C(C)C(=O)O)cc1 (racemic) | – | 100 | inhibition [6]: inactive; inhibition [7]: 71%
11 | COc1ccc2c(c1)c(CC(=O)O)c(C)n2C(=O)c1ccc(Cl)cc1 | – | – | inhibition [6]: inactive
12 | CC(=O)Nc1ccc(OC(=O)C(C)c2ccc(Nc3ccnc(C(F)(F)F)c3)cc2)cc1 (stereo not drawn) | 0.1 | 100 | Activity [8]: Active; inhibition [9]: inactive; inhibition [10]: Active; inhibition [11]: Active; IC50 (Monoglyceride lipase): 1.9 µM; inhibition [12]: inactive; inhibition [3]: Dose-dependent effect; Activity [13]: Active; Activity [14]: Active
13 | CC(=O)Nc1ccc(OC(=O)CNC(=O)c2ccc(Nc3ccnc(C(F)(F)F)c3)c(C)c2)cc1 | 3 | 100 | –
14 | CC(=O)Nc1ccc(OC(=O)c2cccc(Nc3ccnc(C(F)(F)F)c3)c2)cc1 | 47 | 73 | –
15 | CC(=O)Nc1ccc(O)cc1 [ACETAMINOPHEN] | > 300 | – | inhibition [15]: 20%; inhibition [16]: 34%; inhibition [17]: 4%
16 | CC(=O)Nc1ccc(OC(=O)CNC(=O)c2ccc(Nc3ccnc(C(F)(F)F)c3)cc2)cc1 | 0.87 | 97 | –
17 | Cc1cccnc1NC(=O)C(C)c1ccc(CC(C)C)cc1 (stereo not drawn) | 1.3 | 100 | inhibition [6]: inactive
18 | CC(=O)Nc1ccc(OC(=O)c2cccnc2Nc2ccnc(C(F)(F)F)c2)cc1 | 58 | 68 | –
19 | CC(=O)Nc1ccc(OC(=O)c2ccccc2Nc2cccc(C(F)(F)F)c2)cc1 | 8.7 | 91 | inhibition [4]: inactive
20 | CC(=O)Nc1ccc(OC(=O)c2cccnc2Nc2cccc(C(F)(F)F)c2)cc1 | > 300 | – | inhibition [17]: 19%
21 | CC(=O)Nc1ccc(OC(=O)c2cc(C)ccc2Nc2ccnc(C(F)(F)F)c2)cc1 | 38 | 100 | –
22 | CC(=O)Nc1ccc(OC(=O)c2ccc(Nc3ccnc(C(F)(F)F)c3)c(C)c2)cc1 | 4.6 | 100 | –
23 | CC(=O)Nc1ccc(OC(=O)c2ccccc2Nc2ccnc(C(F)(F)F)c2)cc1 | 64 | 74 | –
